We go through 1 molecule from ChEMBL document CHEMBL1122411 (J Med Chem, 1983).

The structures appear in SMILES notation. “And” between values parts separate entries of the source, which are not always exact repeats. Identical values can stand only once.

Holding throughout (assay type): functional
In experiment [1] the test system is Mus musculus. Description: Weight change on day 7 in L1210 Lymphoid Leukemia in mice at a dose of 0.25 mg/kg/day (b.i.d. x10). The method, boiled down: (§1)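 Male B6D2F₁J mice (20–25 g) bearing ip L1210 ascites (10⁵ cells, day 0) were used, 5 per group. Drug was given ip in water at pH 7.5–8.0 from day 1 on q2d×5, qd×9 or b.i.d.×10 schedules. Animals were weighed after 7 days and percent weight change recorded.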

Experiment [2] is filed under the species Mus musculus. Kind of experiment: 1Percentage increase in life span after 12-15 days. In outline: (§2)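 Male B6D2F1J mice (20–25 g), randomized after i.p. inoculation with 10^5 L1210 ascitic leukemia cells on day 0. Drug in water, pH 7.5–8.0, given i.p. on a q2d×5, qd×9 (from day 1) or b.i.d.×10 schedule; 5 mice per group. %ILS = [(T/C) − 1]100 from median survival days of treated versus control mice. Range is survival days.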

Experiment [3] is filed under the species Mus musculus. Kind of experiment: Percentage increase in life span after 14-18d ays. In outline: as §2
Experiment [4] has as its system Mus musculus. Kind of experiment: Toxicity in mice after 14-18 days at a dose of 10 mg/kg/day; value is 17/9.
In experiment [5] the test system is Mus musculus. Kind of experiment: Toxicity in mice after 15-17 days at a dose of 0.5 mg/kg/day; value is 16/8.
Experiment [6] has as its system Mus musculus. Kind of experiment: Toxicity in mice after 12-19 days at a dose of 4 mg/kg/day; value is 17/9.
For experiment [7], the system named is Mus musculus. Kind of experiment: Toxicity in mice after 15-17 days at a dose of 0.75 mg/kg/day; value is 17/8.
Experiment [8] relates to Mus musculus. Kind of experiment: Weight change on day 7 in L1210 Lymphoid Leukemia in mice at a dose of 15 mg/kg/day (qd x5). The settings on record: in the assay text read “q2dx5” for “qdx5”. In outline:
as §1

The subject of experiment [9] is Mus musculus. Kind of experiment: Weight change on day 7 in L1210 Lymphoid Leukemia in mice at a dose of 6 mg/kg/day (qdX9). In outline:
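Male B6D2F1J mice (20–25 g) were inoculated i.p. with 10⁵ L1210 ascites cells on day 0 and randomized into groups of 5. Drug in water at pH 7.5–8.0 was given i.p. daily for 9 days (qd×9) from day 1. Animals were weighed after 7 days, and the % body-weight change was recorded under a standard NCI protocol.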

The species named for experiment [10] is Mus musculus. Kind of experiment: Percentage increase in life span after 17-22 days. The method, boiled down: as §2
Experiment [11] has as its system Mus musculus. Kind of experiment: Toxicity in mice after 14-18 days at a dose of 2 mg/kg/day; value is 16/9.
The test system of experiment [12] is Mus musculus. Kind of experiment: Toxicity in mice after 11-22 days at a dose of 6 mg/kg/day; value is 21/9.
The test system of experiment [13] is Mus musculus. Description: Toxicity in mice after 12-15 days at a dose of 0.25 mg/kg/day; value is 13/8.
Experiment [14] concerns Mus musculus. Description: Weight change on day 7 in L1210 Lymphoid Leukemia in mice at a dose of 4 mg/kg/day (qdX9). The method, boiled down: as §1
The species entered for experiment [15] is Mus musculus. Kind of experiment: Toxicity in mice after 17-22 days at a dose of; value is 20/9.
The subject of the next experiment is L1210. Description: cytotoxicity against L1210 cells. The following applies: Mus musculus, read-out: ID50 (the source's name).
The species entered for experiment [16] is Mus musculus. Description: Percentage increase in life span after 11-22 days. In outline:
as §2

Experiment [17] has as its system Mus musculus. Kind of experiment: Weight change on day 7 in L1210 Lymphoid Leukemia in mice at a dose of 2 mg/kg/day (qdx9). The method, boiled down:
as §1

The subject of experiment [18] is Mus musculus. Kind of experiment: Weight change on day 7 in L1210 Lymphoid Leukemia in mice at a dose of 0.75 mg/kg/day (b.i.d. x10). The method, boiled down:
as §1

Experiment [19] concerns Mus musculus. Description: Weight change on day 7 in L1210 Lymphoid Leukemia in mice at a dose of 10 mg/kg/day (qd x5).
For experiment [20], the species on record is Mus musculus. Description: Percentage increase in life span after 12-19 days. The method, boiled down: as §2
Experiment [21] deals with Mus musculus. Kind of experiment: Weight change on day 7 in L1210 Lymphoid Leukemia in mice at a dose of 0.5 mg/kg/day (b.i.d. x10). The method, boiled down:
as §1

`CN(Cc1cnc2nc(N)nc(N)c2n1)c1ccc(C(=O)N[C@@H](CCC(=O)O)C(=O)O)cc1` [METHOTREXATE]: the Weight change in the experiment on Mus musculus [1] is 1%; in the experiment with Mus musculus [8], 8%; in the experiment on Mus musculus [9] it was -2%; with Mus musculus [14], -2%; with Mus musculus [17] it was 6%; in the experiment with Mus musculus [18], 3%. Further, the Weight change in the experiment on Mus musculus [19] came to 11%; in the experiment with Mus musculus [21], 1%. Moreover, the increase in life span (ILS) in the experiment listed under Mus musculus [2] was 63%; in the experiment listed under Mus musculus [3], 89% and 78%; in the experiment listed under Mus musculus [10] it was 122%; in the experiment listed under Mus musculus [16], 133%; in the experiment listed under Mus musculus [20], 89%. Besides, the T/C with Mus musculus [4] stood at 17; in the experiment on Mus musculus [5], 16; in the experiment with Mus musculus [6] it was 17; in the experiment with Mus musculus [7] it was 17; with Mus musculus [11] it was 16; in the experiment on Mus musculus [12], 21. Also, the T/C in the experiment with Mus musculus [13] is listed as 13; in the experiment listed under Mus musculus [15], 20. The IC50 in the experiment on L1210 turned out to be 20 nM.

As usually defined, the ILS is the gain in survival time of treated over control animals, in per cent.
